The values that follow come from ChEMBL document CHEMBL4513216, “Probing the Open Global Health Chemical Diversity Library for Multistage-Active Starting Points for Next-Generation Antimalarials” (ACS Infect Dis, 2020).

This series in a line: Toxicity liver stage against HepG2, at 10uM. The conditions noted are these: human, HepG2-A16-CD81EGFP cells; read-out: INHIBITION
Type of series: cell-based. On the set-up: test concentration 10 uM, cell line HepG2-A16-CD81EGFP. The method in brief:
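Uninfected HepG2-A16-CD81EGFP cells, 3 × 10^3 per well, 1536-well, plated on prespotted compound at 10 μM final, parasite-free screening media added to match infected plates; puromycin 10 μM positive, DMSO 0.5% negative; run in parallel with 48 h PbLuc assay at 37 °C, 5% CO2; viability by CellTiter-Glo luminescence, normalized to controls.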
As to `CCCS(=O)(=O)N1CCN(Cc2ccco2)CC1`, the cytotoxicity at 10 µM amounted to 4.28%. Turning to `Cc1ccc(-c2c[nH]c([C@@H]3COCCN3Cc3cccnc3)n2)cc1`, the cytotoxicity at 10 µM was 0.283%.

On to `O=C(NCCC1=CCCCC1)c1ccc(-n2cccc2)nc1`, for which the cytotoxicity at 10 µM was -1.46%. Under `CC1CN(c2ncccc2C(=O)N[C@@H]2CCCc3ccccc32)CCN1` (stereo partly drawn) stands 10.7%.

With `O=C1Nc2ccccc2/C1=C1\CCCCCN1`, the cytotoxicity at 10 µM was determined as 13.6%. Under `Cc1nn(-c2ccc(C(=O)O)cc2)c2c1C(C(C)C)SCC(=O)N2` (stereo not drawn) stands -3.58%. As for `CSCCC(Nc1nc(C)cc(C)n1)C(=O)NC(C)(C)CO` (stereo not drawn), the figure is -5.15%; as for `CCN1C(=O)CCC12CCN(S(=O)(=O)c1ccccc1)CC2`, -4.9%; as for `CC(C)C(=O)NC1COC2(CCN(C(=O)c3cccnc3)CC2)C1` (stereo not drawn), 4.26%. `Cn1cccc1C(=O)N1C[C@H]2CN(Cc3cccnc3)C[C@H]2C1`: the cytotoxicity at 10 µM stood at 3.94%. Under `O=C(C1CCOCC1)N1CC[C@@H](O)[C@@H]1Cc1ccncc1` stands -2.36%; under `c1cc(CN2CCc3c(CN4CCCC4)n[nH]c3C2)ccn1`, -10.5%; under `Cc1ncnc2c1CCN(C(=O)c1cccnc1)CC2`, 8.36%.

For `CN1CCN(C(=O)c2cc(-c3cnc(N4CCCC4)nc3)cn2C)CC1`, the cytotoxicity at 10 µM is -1.43%.

For `CC(C)NC(=O)N1CCN(C(=O)NC(C)C)CC2(CNC(=O)C2)C1`, the cytotoxicity at 10 µM stood at 3.3%. As for `Cc1cc(O)c(OCC(=O)/N=c2/[nH]c3c(s2)CCC3)cn1`, the figure is 10.4%. Under `Cc1n[nH]c2c1C(c1cnn(C)c1)SCC(=O)N2` (stereo not drawn) stands 7.7%; under `CN(C)C(=O)N1CCc2c(nnn2C)C1COCc1ccccc1` (stereo not drawn), -8.39%; under `CS(=O)(=O)Nc1nn(Cc2ccc(F)cc2)cc1Br`, 5.88%.

For the compound `Cc1nn(Cc2ccc(C(=O)NCCCN3CCCC3=O)o2)c(C)c1Cl`, the cytotoxicity at 10 µM is -10.2%. As for `COc1ccc(C)cc1Nc1nc2c(C)nn(C)c2c(=O)n1C`, the figure is 3.96%; as for `O=C(CCn1ncc2c(Cl)cccc21)NCCCn1cccn1`, 6.25%; as for `Cc1cc(C(=O)NCc2cccs2)nc(N2CCCC2)n1`, -0.438%. Under `Cc1noc(C)c1-c1cc(CCC2CN(CCC(N)=O)CCO2)ncn1` (stereo not drawn) stands 6.11%; under `CCn1c(SC)nnc1C1CCN(C(=O)N2CCCC2)CC1`, -0.78%; under `Cc1ccnn1CCC(=O)N1CCCC2(C1)NC(=O)c1ccccc1O2` (stereo not drawn), -0.776%. As for `Cc1nn(C)cc1NC(=O)CN1CCC(Oc2cnccn2)CC1`, the figure is -4.19%; as for `CNc1cc(C)nc(C2CCN(CCO)CC2)n1`, 1.56%. For `CC(=O)N1CCC(c2nn(C)c3nccnc23)C1` (stereo not drawn), the cytotoxicity at 10 µM was -21.1%. As to `COCCN(CCOC)c1ncc(C#N)cc1Cl`, the cytotoxicity at 10 µM is 2.8%. As for `c1csc(-c2noc(CCCNC3CCc4ncnn4C3)n2)c1` (stereo not drawn), the figure is -1.36%; as for `O=C(NC1(C(=O)NCC2CC2)CCCC1)C1Cc2cc(F)ccc2O1` (stereo not drawn), 8%; as for `Cc1c(NC(=O)NCCO)cccc1OC1CCCC1`, -2.25%. As for `CCOCCC(=O)N(CCC#N)c1ccc(C)c(C)c1`, the figure is 4.06%; as for `CCCN(CC(F)(F)F)S(=O)(=O)c1cc(C(N)=O)n(C)c1`, -4.15%; as for `CCn1nc(C)cc1C(=O)OCCNC(=O)c1ccccc1`, 1.44%.

On to `O=C(NCC1(O)CCSCC1)c1ccoc1`, for which the cytotoxicity at 10 µM is -6.61%. Under `CCCNC(=O)CCNc1cncc(-n2nc(C)cc2C)n1` stands 5.3%; under `Cc1ccc(F)cc1C(=O)N1CCN(S(C)(=O)=O)[C@@H](C)C1`, -2.53%.

Turning to `Cc1occc1CNC(=O)C1CCN(C(=O)OC(C)(C)C)C1` (stereo not drawn), the cytotoxicity at 10 µM was found to be 3.67%.

Turning to `CC(C)(C)c1noc(CN2CCN(C(=O)c3ccco3)CC2)n1`, the cytotoxicity at 10 µM was -15.8%. As for `COCCN1CCCN(C(=O)c2scnc2C)CC1`, the figure is 5.27%; as for `Cc1ccc(CNCC2CCN(CCO)CC2)cc1`, -6.14%; as for `Cc1nccn1-c1cc(CNC(=O)COCC2CC2)ccn1`, 2.37%. Under `CS(=O)(=O)CCN(CC1CCCO1)C1CCCC1` (stereo not drawn) stands 4.4%; under `Brc1csc(CNCc2nnc3n2CCC3)c1`, 5.63%.

For the compound `Cc1ccc(C(C)(O)CNC(=O)c2scnc2C)o1` (stereo not drawn), the cytotoxicity at 10 µM was -1.42%.

As for `COCCOc1ccc(NCc2cccc3cn[nH]c23)cn1`, the cytotoxicity at 10 µM came out at 5.04%. Under `CCC1CN(c2ncnc3nc[nH]c23)CCO1` (stereo not drawn) stands 19.5%. As for `Nc1cc2c(nn1)CCN(C(=O)c1ccc(Oc3cccnc3)cc1)C2`, the figure is 6.27%; as for `Cc1[nH]ncc1CCCNC(=O)N1CCOC(C)C1` (stereo not drawn), 3.14%. Under `COc1cc(C(=O)N(Cc2ccco2)C2CC2)cc2c1OCCO2` stands 2.35%; under `O=C1NCCO[C@H]2CN(C(=O)Cc3ccco3)CC[C@@H]12`, -105%; under `O=C(c1ccnnc1)N1C[C@H](OCC2CC2)[C@H]2COC[C@H]21`, 0.0658%.

For the compound `COCC1CC2(CCN(Cc3ccccn3)CC2)CN1C(C)C` (stereo not drawn), the cytotoxicity at 10 µM is -7.16%.

As for `C=C(C)COc1ccccc1C(=O)NCc1nc(C)cc(=O)[nH]1`, the cytotoxicity at 10 µM was -3.7%.

With `COc1ccccc1OC1CN(C(=O)CN(C)Cc2ccncc2)C1`, the cytotoxicity at 10 µM was -3.09%. As for `CN1CCC(O)(CNC(=O)c2cc(COc3cccc(F)c3)[nH]n2)CC1`, the figure is 2.91%; as for `CS(=O)(=O)NCc1cc2n(n1)CCCN(Cc1cc3ccccc3o1)C2`, 0.403%.

As for `Cn1cccc1C(=O)N1CCCC(Cn2cc(CO)nn2)C1` (stereo not drawn), the cytotoxicity at 10 µM was 1.85%. For the compound `CC(C)CN1CCn2nc(CNc3ncnc4[nH]ccc34)cc2C1`, the cytotoxicity at 10 µM was -0.531%.

Take `CN(C)S(=O)(=O)NCc1nc(-c2cccc(F)c2)c(-c2ccccn2)[nH]1`: the cytotoxicity at 10 µM was -7.76%. Consider `CCCc1nc(CN(CC)C(=O)c2ccc3ncsc3c2)no1`, for which the cytotoxicity at 10 µM turned out to be 9.65%.

`COc1ccc(C(C)n2ccnc2-c2cc3n(n2)CCCNC3)cc1F` (stereo not drawn): the cytotoxicity at 10 µM was -3.06%. Under `O=C1O[C@@H]2CN(c3ccc(Cl)cn3)C[C@@H]2N1CCc1ccc(F)cc1` stands -2.77%; under `O=S(=O)(NCc1ccccc1)N(Cc1ccccn1)CC1CCCO1` (stereo not drawn), 1.62%. Take `Cc1nn2c(NCC(=O)NC3CC3)cc(-c3ccccc3)nc2c1C`: the cytotoxicity at 10 µM is -5.1%. Under `CCN1CCC(CC(=O)N[C@H](C(=O)O)c2cccc(F)c2F)CC1` stands -2.62%; under `Cc1cnccc1CN(C)C(=O)c1cccc(CCC(C)(C)O)c1`, -3.55%; under `Cc1ccc(F)cc1CC(=O)N(CCN1CCOCC1)Cc1ccco1`, -3.91%. As for `Cc1ccccc1N1CCCN(C(=O)c2cn(C)c3ccccc23)CC1`, the figure is -11.2%. Take `COCCc1noc(CN2CCCCC2Cn2cccn2)n1` (stereo not drawn): the cytotoxicity at 10 µM was -1.3%.

`CN(C)C(=O)c1cccc(CN2CCOC(Cn3cccn3)C2)c1` (stereo not drawn): the cytotoxicity at 10 µM is -0.29%. As for `CCc1ccc(C(=O)N2CCCCC2Cn2cccn2)o1` (stereo not drawn), the figure is -6.8%; as for `COc1cc(C(=O)N2CCCC2c2noc(C(C)C)n2)on1` (stereo not drawn), -12.4%. As for `CNc1cc(N2CCCC2CNCc2cscn2)ncn1` (stereo not drawn), the figure is -0.426%; as for `c1ccc(Cc2noc(CN3CCCC(Cn4cncn4)C3)n2)cc1` (stereo not drawn), -2.38%; as for `Cc1ncc(C(=O)N2CCCC(n3cccn3)C2)s1` (stereo not drawn), -5.8%. As for `CN(C)c1cc(CNC(=O)Nc2nncs2)ccn1`, the cytotoxicity at 10 µM is -20.5%. As for `Cc1nc(C)n(CC2CCCN(CCC(=O)N3CCOCC3)C2)n1` (stereo not drawn), the figure is -6.7%. As for `CC(C)C(=O)NCc1ccc(-n2cncn2)nc1`, the figure is 0.239%.

Consider `COC(=O)c1cc(C(=O)N2CCOCC2(C)C)n(-c2ccccc2)n1`, for which the cytotoxicity at 10 µM was -10.2%.

Turning to `O=C(Cn1cnnn1)N1CCCCC1Cn1cccn1` (stereo not drawn), the cytotoxicity at 10 µM was -9.24%. As for `CCCc1noc(CCC(=O)N2CCCC2c2ccsc2)n1` (stereo not drawn), the figure is -11%; as for `Cc1nc(-c2ccc(F)c(F)c2)cc(C2CCNCC2)n1`, 2.04%. As for `CCOCC1CN(Cc2ccccn2)Cc2nn(CC3CC3)cc21` (stereo not drawn), the figure is -0.966%. Under `COCC(=O)NC1CC2(CCN(CC3CC3)CC2)Oc2ccccc21` (stereo not drawn) stands -2.6%. As for `O=C(C1CCCCC1)N1CCCC2(CCN(c3cnccn3)CC2)C1`, the cytotoxicity at 10 µM was found to be 6.59%. Under `CCOC1COC2(CCN(Cc3ccco3)CC2)C1` (stereo not drawn) stands -2.98%; under `CC(C)C1COC2(CCN(Cc3ccco3)CC2)C1` (stereo not drawn), -3.57%; under `Cc1nnc([C@]23COC[C@H]2CN(S(=O)(=O)c2cccnc2)C3)o1`, -97.8%. Under `O=C(c1cccnc1)N1CCC2(CC1)COC(COc1ccccn1)C2` (stereo not drawn) stands -0.735%. Regarding `COCCN1CCN(c2ccc(C)nn2)Cc2cccnc21`, the cytotoxicity at 10 µM was -3.68%. Under `Cc1ccccc1C(=O)N1C[C@@H]2OCCN(c3ncccn3)[C@@H]2C1` stands 29.5%; under `CS(=O)(=O)NC[C@@H]1OC[C@H]2CN(C(=O)c3ccccn3)CC[C@H]21`, -7.47%; under `O=C(CC1CC1)N[C@@H]1CN(Cc2ccco2)C[C@@H]2CCCO[C@@H]21`, -1.63%. As for `c1csc(CN2C[C@@H](n3cccn3)[C@H]3OCCC[C@H]32)c1`, the figure is 1.63%; as for `CCc1nc(C)cc(N2CCN(C(=O)[C@@H]3C[C@H]4C=C[C@@H]3C4)CC2)n1`, 5.68%.
